Results gathered from unrelated publications.
Compare with care: the assays were run in different laboratories.
Observed: cell growth or viability

SMILES	cell line	assay	conditions	quantity	result
CC(C)C[C@@H]1NC(=O)[C@@H](N(C)C(=O)[C@H](CC2CCC2)NC(=O)[C@@H]2C[C@@H](F)CN2C(=O)C2(C(F)(F)F)CC(F)(F)C2)CCCCNC(=O)C2(CC2)NC(=O)[C@H](Cc2cc(Cl)ccc2Cl)N(C)C1=O	NCI-H446	MTT	5 days	GI50	65 nM
O=C(C=Cc1ccccc1)Nc1cc(-c2ccnc(N3CCC(O)CC3)c2)ccn1	MCF-10A	MTT	72 h	IC50	3330 nM
C=C(F)C(=O)N1CCN(c2nc(OC[C@@H]3CCCN3C)nc3c2CCN(c2cccc4cccc(Cl)c24)C3)C[C@@H]1CC#N	NCI-H1373	ATP luminescence	3D culture	IC50	5.15 nM
O=C(NO)c1ccc(CNc2nc3cccc(-c4ccc5c(c4)OCO5)n3n2)cc1	HOP-92	SRB		GI50	700 nM
CN(C)C(=O)c1cncc(-c2cnc3[nH]cc(-c4ccccc4C#N)c3c2)c1	K562	MTT	72 h	GI50	591 nM
C=CC(=O)c1cccnc1Nc1cc(C(F)(F)F)ccc1OC	HCT-15	SRB	48 h	GI50	6960 nM
COc1cc2c3c(n(CCCn4ccnc4)c(=O)c2cc1OC)-c1nc2c(cc1C3=O)OCO2	K562	MTS	72 h	IC50	580 nM
O=C(O)c1cccnc1Nc1cccc(C(F)(F)F)c1	HCT-15	SRB	48 h	GI50	> 30000 nM
Cc1sc2c(c1C)C(c1ccc(Cl)cc1)=N[C@@H](CC(=O)NCCCCCCCCNC(=O)COc1cccc3c1C(=O)N(C1CCC(=O)NC1=O)C3=O)c1nnc(C)n1-2 (some centres unmarked)	K562	ATP luminescence		IC50	343 nM
COc1ccc(C#N)cc1-c1c[nH]c2ncc(-c3cncc(C(=O)N(C)C)c3)cc12	K562	MTT	72 h	GI50	330 nM
COc1cc2c3c(n(CCCN4CCOCC4)c(=O)c2cc1OC)-c1nc2c(cc1C3=O)OCO2	K562	MTS	72 h	IC50	1010 nM
CCN(c1cc(-c2ccc(CN3CCOCC3)cc2)cc(C(=O)NCc2c(C)cc(C)[nH]c2=O)c1C)C1CCOCC1	HT-1376	ATP luminescence	18 days	GI50	385 nM
C=CC(=O)NC1CCN(c2ncc3ncnc(Nc4ccc(Oc5ccc6c(c5)ncn6C)c(C)c4)c3n2)CC1	NCI-H1373			EC50	137000 nM
CN(C)C(=O)c1cncc(-c2cnc3[nH]cc(-c4ccccc4C(F)(F)F)c3c2)c1	K562	MTT	72 h	GI50	453 nM
CCC[C@H]1NC(=O)[C@H](Cc2cc(Cl)ccc2-c2cnn(C)c2)N(C)C(=O)[C@H](CC(C)C)NC(=O)[C@@H](N(C)C(=O)[C@H](CCCCN2CCOCC2)NC(=O)[C@@H](c2cccnc2)C2CCCCC2)CCCCNC1=O	NCI-H446	MTT	5 days	GI50	4200 nM
CN1CCc2cc(Nc3ncc(C4CC4)c(NCCCNC(=O)C4CCC4)n3)ccc2C1	K562	MTT	72 h	GI50	> 1000 nM
C=CC(=O)c1cccnc1Nc1cc(C(F)(F)F)ccc1OCc1ccccc1	HCT-15	SRB	48 h	GI50	19500 nM
